# In ChEMBL document CHEMBL1687796, “Synthesis and spectrum of the neoglycoside ACHN-490” (2010):
# Tests used:
# Assay type in all cases: functional
# Citrobacter = assay: Antibacterial activity against Citrobacter spp. by broth microdilution method
# Procedure, shortened: (§1)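 MICs were determined by CLSI broth microdilution against clinical isolate panels that included aminoglycoside-resistant isolates. […] MIC90 was derived per group and not calculated when n was <10. Imipenem, ceftobiprole, ciprofloxacin and tigecycline MICs were also determined for the resistant isolates.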
# Escherichia coli [1] = assay: Antibacterial activity against Escherichia coli by broth microdilution method; procedure, shortened: as §1
# Enterobacter sp. = assay: Antibacterial activity against Enterobacter spp. by broth microdilution method; procedure, shortened: as §1
# Klebsiella sp. = assay: Antibacterial activity against Klebsiella spp. by broth microdilution method; procedure, shortened: as §1
# Proteus mirabilis = assay: Antibacterial activity against Proteus mirabilis by broth microdilution method; procedure, shortened: as §1
# [2] = Antibacterial activity against indole positive Proteae by broth microdilution method; procedure, shortened: as §1
# Serratia sp. = assay: Antibacterial activity against Serratia spp. by broth microdilution method; procedure, shortened: as §1
# Staphylococcus sp. = assay: Antibacterial activity against Staphylococcus spp. by broth microdilution method; procedure, shortened: as §1
# Acinetobacter sp. = assay: Antibacterial activity against Acinetobacter spp. by broth microdilution method; procedure, shortened: as §1
# Pseudomonas aeruginosa [3] = assay: Antibacterial activity against Pseudomonas aeruginosa by broth microdilution method; procedure, shortened: as §1
# Staphylococcus aureus [4] = assay: Antibacterial activity against aminoglycoside-resistant Staphylococcus aureus expressing APH(2'') + AAC(6') by broth microdilution method
# Procedure, shortened: (§2)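 MICs were measured by broth microdilution following CLSI guidance. The strains formed a 25-strain screening panel with diverse aminoglycoside resistance mechanisms. The panel included Gram-negative and S. aureus strains carrying key aminoglycoside-modifying enzymes, strains with altered permeability or efflux, and an armA ribosomal methyltransferase strain.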
# Acinetobacter = assay: Antibacterial activity against aminoglycoside-resistant Acinetobacter spp. expressing APH(3')-6 by broth microdilution method
# Procedure, shortened: (§3)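 Clinical aminoglycoside-resistant isolates were each carrying a single aminoglycoside-modifying enzyme. […] MICs were determined by CLSI broth microdilution.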
# Acinetobacter baumannii [5] = assay: Antibacterial activity against aminoglycoside-susceptible Acinetobacter baumannii by broth microdilution method
# Acinetobacter baumannii [6] = assay: Antibacterial activity against Acinetobacter baumannii ATCC 19606 by broth microdilution method; conditions: ATCC 19606 = CIP 70.34 = JCM 6841; procedure, shortened: as §2
# [7] = system: Acinetobacter calcoaceticus; assay: Antibacterial activity against aminoglycoside-resistant Acinetobacter calcoaceticus expressing AAC(6')-1 by broth microdilution method; procedure, shortened: as §3
# Pseudomonas aeruginosa [8] = assay: Antibacterial activity against Pseudomonas aeruginosa ATCC 27853 by broth microdilution method
# Pseudomonas aeruginosa [9] = assay: Antibacterial activity against wild type Pseudomonas aeruginosa expressing efflux pump by broth microdilution method
# Procedure, shortened: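 MIC was determined by CLSI broth microdilution, read in μg/ml. The strain came from a 25-strain screening panel with diverse aminoglycoside resistance mechanisms. The panel included strains with changes in permeability or efflux, key aminoglycoside-modifying enzymes and an armA methyltransferase strain.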
# Pseudomonas aeruginosa [10] = assay: Antibacterial activity against efflux pump deficient Pseudomonas aeruginosa by broth microdilution method
# Pseudomonas aeruginosa [11] = assay: Antibacterial activity against Pseudomonas aeruginosa expressing mexXY operon by broth microdilution method; procedure, shortened: as §2
# Pseudomonas aeruginosa [12] = assay: Antibacterial activity against Pseudomonas aeruginosa expressing ANT(4')-2 by broth microdilution method; procedure, shortened: as §2
# Pseudomonas aeruginosa [13] = assay: Antibacterial activity against Pseudomonas aeruginosa expressing AAC(3)-1 by broth microdilution method
# Pseudomonas aeruginosa [14] = assay: Antibacterial activity against Pseudomonas aeruginosa expressing AAC(6')-2 by broth microdilution method
# Klebsiella pneumoniae [15] = assay: Antibacterial activity against aminoglycoside-resistant Klebsiella pneumoniae expressing AAC(3)-1 by broth microdilution method; procedure, shortened: as §3
# Citrobacter freundii [16] = assay: Antibacterial activity against aminoglycoside-resistant Citrobacter freundii expressing AAC(3)-2 by broth microdilution method; procedure, shortened: as §3
# Klebsiella aerogenes [17] = assay: Antibacterial activity against aminoglycoside-resistant Enterobacter aerogenes expressing AAC(3)-2 by broth microdilution method; procedure, shortened: as §3
# Enterobacter cloacae [18] = assay: Antibacterial activity against aminoglycoside-resistant Enterobacter cloacae expressing AAC(3)-2 by broth microdilution method; procedure, shortened: as §3
# Escherichia coli [19] = assay: Antibacterial activity against aminoglycoside-resistant Escherichia coli expressing AAC(3)-2 by broth microdilution method; procedure, shortened: as §3
# Klebsiella oxytoca [20] = assay: Antibacterial activity against aminoglycoside-resistant Klebsiella oxytoca expressing AAC(3)-2 by broth microdilution method; procedure, shortened: as §3
# Klebsiella pneumoniae [21] = assay: Antibacterial activity against aminoglycoside-resistant Klebsiella pneumoniae expressing AAC(3)-2 by broth microdilution method; procedure, shortened: as §3
# Serratia liquefaciens = assay: Antibacterial activity against aminoglycoside-resistant Serratia liquefaciens expressing AAC(3)-2 by broth microdilution method; procedure, shortened: as §3
# Escherichia coli [22] = assay: Antibacterial activity against aminoglycoside-resistant Escherichia coli expressing AAC(3)-4 by broth microdilution method; procedure, shortened: as §3
# Klebsiella pneumoniae [23] = assay: Antibacterial activity against aminoglycoside-resistant Klebsiella pneumoniae expressing AAC(3)-4 by broth microdilution method; procedure, shortened: as §3
# Citrobacter freundii [24] = assay: Antibacterial activity against aminoglycoside-resistant Citrobacter freundii expressing AAC(6')-1 by broth microdilution method; procedure, shortened: as §3
# Klebsiella aerogenes [25] = assay: Antibacterial activity against aminoglycoside-resistant Enterobacter aerogenes expressing AAC(6')-1 by broth microdilution method; procedure, shortened: as §3
# Enterobacter cloacae [26] = assay: Antibacterial activity against aminoglycoside-resistant Enterobacter cloacae expressing AAC(6')-1 by broth microdilution method; procedure, shortened: as §3
# Escherichia coli [27] = assay: Antibacterial activity against aminoglycoside-resistant Escherichia coli expressing AAC(6')-1 by broth microdilution method; procedure, shortened: as §3
# Klebsiella oxytoca [28] = assay: Antibacterial activity against aminoglycoside-resistant Klebsiella oxytoca expressing AAC(6')-1 by broth microdilution method; procedure, shortened: as §3
# Klebsiella pneumoniae [29] = assay: Antibacterial activity against aminoglycoside-resistant Klebsiella pneumoniae expressing AAC(6')-1 by broth microdilution method; procedure, shortened: as §3
# Serratia marcescens [30] = assay: Antibacterial activity against aminoglycoside-resistant Serratia marcescens expressing AAC(6')-1 by broth microdilution method; procedure, shortened: as §3
# Staphylococcus aureus [31] = assay: Antibacterial activity against aminoglycoside-resistant Staphylococcus aureus expressing ANT(4',4'')-2 by broth microdilution method; procedure, shortened: as §3
# [32] = system: Staphylococcus epidermidis; assay: Antibacterial activity against aminoglycoside-resistant Staphylococcus epidermidis expressing ANT(4',4'')-2 by broth microdilution method; procedure, shortened: as §3
# Staphylococcus aureus [33] = assay: Antibacterial activity against aminoglycoside-resistant Staphylococcus aureus expressing APH(2'') + AAC(6')-1 by broth microdilution method; procedure, shortened: as §3
# [34] = system: Staphylococcus epidermidis; assay: Antibacterial activity against aminoglycoside-resistant Staphylococcus epidermidis expressing APH(2'') + AAC(6')-1 by broth microdilution method; procedure, shortened: as §3
# Acinetobacter baumannii [35] = assay: Antibacterial activity against aminoglycoside-resistant Acinetobacter baumannii expressing […] by broth microdilution method; procedure, shortened: as §3
# Acinetobacter baumannii [36] = assay: Antibacterial activity against aminoglycoside-resistant Acinetobacter baumannii expressing ANT(2'')-1 by broth microdilution method; procedure, shortened: as §3
# Acinetobacter baumannii [37] = assay: Antibacterial activity against aminoglycoside-resistant Acinetobacter baumannii expressing APH(3')-6 by broth microdilution method; procedure, shortened: as §3
# Pseudomonas aeruginosa [38] = assay: Antibacterial activity against aminoglycoside-resistant Pseudomonas aeruginosa expressing AAC(6')-2 by broth microdilution method; procedure, shortened: as §3
# Pseudomonas aeruginosa [39] = assay: Antibacterial activity against aminoglycoside-resistant Pseudomonas aeruginosa expressing ANT(2'')-1 by broth microdilution method; procedure, shortened: as §3
# [40] = system: Staphylococcus epidermidis; assay: Antibacterial activity against aminoglycoside-resistant Staphylococcus epidermidis expressing APH(3')-3 by broth microdilution method
# Klebsiella pneumoniae [41] = assay: Antibacterial activity against Klebsiella pneumoniae ATCC 10031 by broth microdilution method; procedure, shortened: as §2
# Escherichia coli [42] = assay: Antibacterial activity against aminoglycoside-resistant Escherichia coli expressing ANT(6')-1 by broth microdilution method; procedure, shortened: as §3
# Escherichia coli [43] = assay: Antibacterial activity against Escherichia coli ATCC 25922 by broth microdilution method; procedure, shortened: as §2
# Escherichia coli [44] = assay: Antibacterial activity against aminoglycoside-resistant Escherichia coli expressing ANT(2'')-1 by broth microdilution method; procedure, shortened: as §3
# Escherichia coli [45] = assay: Antibacterial activity against aminoglycoside-resistant Escherichia coli expressing ANT(3)-2 by broth microdilution method; procedure, shortened: as §3
# Escherichia coli [46] = assay: Antibacterial activity against aminoglycoside-resistant Escherichia coli expressing armA methylase by broth microdilution method; procedure, shortened: as §2
# Serratia marcescens [47] = assay: Antibacterial activity against aminoglycoside-resistant Serratia marcescens expressing ANT(2''), AAC(6') by broth microdilution method; procedure, shortened: as §2
compound,measurement,setting,value
O=C(O)c1cn(C2CC2)c2cc(N3CCNCC3)c(F)cc2c1=O [CIPROFLOXACIN],MIC50,Citrobacter,8 µg/mL
same,MIC50,Escherichia coli [1],> 16 µg/mL
same,MIC90,Escherichia coli [1],> 16 µg/mL
same,MIC50,Enterobacter sp.,1 µg/mL
same,MIC90,Enterobacter sp.,> 16 µg/mL
same,MIC50,Klebsiella sp.,16 µg/mL
same,MIC90,Klebsiella sp.,> 16 µg/mL
same,MIC50,Proteus mirabilis,2 µg/mL
same,MIC90,Proteus mirabilis,> 16 µg/mL
same,MIC50,[2],16 µg/mL
same,MIC50,Serratia sp.; Serratia sp. (in: enterobacteria),4 µg/mL
same,MIC50,Staphylococcus sp.,16 µg/mL
same,MIC90,Staphylococcus sp.,> 16 µg/mL
same,MIC50,Acinetobacter sp.,> 16 µg/mL
same,MIC90,Acinetobacter sp.,> 16 µg/mL
same,MIC50,Pseudomonas aeruginosa [3],8 µg/mL
same,MIC90,Pseudomonas aeruginosa [3],> 16 µg/mL
GENTAMICIN,MIC,Staphylococcus aureus [4],> 64 µg/mL
same,MIC,Acinetobacter,1 µg/mL
same,MIC,Acinetobacter baumannii [5],1 µg/mL
same,MIC,Acinetobacter baumannii [6],16 µg/mL
same,MIC,[7],8 µg/mL
same,MIC,Pseudomonas aeruginosa [8],1 µg/mL
same,MIC,Pseudomonas aeruginosa [9],1 µg/mL
same,MIC,Pseudomonas aeruginosa [10],0.125 µg/mL
same,MIC,Pseudomonas aeruginosa [11],2 µg/mL
same,MIC,Pseudomonas aeruginosa [12],4 µg/mL
same,MIC,Pseudomonas aeruginosa [13],64 µg/mL
same,MIC,Pseudomonas aeruginosa [14],32 µg/mL
same,MIC50,Citrobacter,> 64 µg/mL
same,MIC50,Escherichia coli [1],64 µg/mL
same,MIC90,Escherichia coli [1],> 64 µg/mL
same,MIC50,Enterobacter sp.,32 µg/mL
same,MIC90,Enterobacter sp.,> 64 µg/mL
same,MIC50,Klebsiella sp.,32 µg/mL
same,MIC90,Klebsiella sp.,> 64 µg/mL
same,MIC50,Proteus mirabilis,32 µg/mL
same,MIC90,Proteus mirabilis,> 64 µg/mL
same,MIC50,[2],> 64 µg/mL
same,MIC50,Serratia sp.,64 µg/mL
same,MIC50,Staphylococcus sp.,32 µg/mL
same,MIC90,Staphylococcus sp.,> 64 µg/mL
same,MIC50,Acinetobacter sp.,> 64 µg/mL
same,MIC90,Acinetobacter sp.,> 64 µg/mL
same,MIC50,Pseudomonas aeruginosa [3],> 64 µg/mL
same,MIC90,Pseudomonas aeruginosa [3],> 64 µg/mL
same,MIC,Klebsiella pneumoniae [15],32 µg/mL
same,MIC,Citrobacter freundii [16],62 µg/mL
same,MIC,Klebsiella aerogenes [17],62 µg/mL
same,MIC,Enterobacter cloacae [18],62 µg/mL
same,MIC,Escherichia coli [19],62 µg/mL
same,MIC,Klebsiella oxytoca [20],62 µg/mL
same,MIC,Klebsiella pneumoniae [21],62 µg/mL
same,MIC,Serratia liquefaciens,62 µg/mL
same,MIC,Escherichia coli [22],16 µg/mL
same,MIC,Klebsiella pneumoniae [23],16 µg/mL
same,MIC,Citrobacter freundii [24],1 µg/mL
same,MIC,Klebsiella aerogenes [25],1 µg/mL
same,MIC,Enterobacter cloacae [26],1 µg/mL
same,MIC,Escherichia coli [27],1 µg/mL
same,MIC,Klebsiella oxytoca [28],1 µg/mL
same,MIC,Klebsiella pneumoniae [29],1 µg/mL
same,MIC,Serratia marcescens [30],1 µg/mL
same,MIC,Staphylococcus aureus [31],1 µg/mL
same,MIC,[32],1 µg/mL
same,MIC,Staphylococcus aureus [33],50 µg/mL
same,MIC,[34],50 µg/mL
same,MIC,Acinetobacter baumannii [35],16 µg/mL
same,MIC,Acinetobacter baumannii [36],> 64 µg/mL
same,MIC,Acinetobacter baumannii [37],4 µg/mL
same,MIC,Pseudomonas aeruginosa [38],64 µg/mL
same,MIC,Pseudomonas aeruginosa [39],56 µg/mL
same,MIC,[40],1 µg/mL
same,MIC,Klebsiella pneumoniae [41],0.125 µg/mL
same,MIC,Escherichia coli [42],4 µg/mL
same,MIC,Escherichia coli [43],1 µg/mL
same,MIC,Escherichia coli [44],> 64 µg/mL
same,MIC,Escherichia coli [45],> 64 µg/mL
same,MIC,Escherichia coli [46],> 64 µg/mL
same,MIC,Serratia marcescens [47],4 µg/mL
